{"source": "ChEMBL document CHEMBL1914423", "about": "“New imidazo[2,1-b]thiazole derivatives: synthesis, in vitro anticancer evaluation, and in silico studies” (Eur J Med Chem, 2011)"}
{"system": "not listed separately", "assay": "Antiproliferative activity against human A375P cells after 48 hrs by MTT assay", "assay_type": "functional, cell-based", "details": "not given", "in_short": "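A375P cells in DMEM with 10% FBS at 37 °C, 5% CO2. Seeded at 5×10³ cells/well, held 24 h, then treated with 12-point 3-fold serial dilutions for 48 h. Viability by MTT reduction. IC50 values are means of triplicate experiments.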", "units": {"IC50": "µM"}}
{"smiles": "COc1cccc(-c2nc3sccn3c2-c2ccnc(NCCNC(=O)Nc3cccc(C(F)(F)F)c3)n2)c1", "IC50": 5.3}
{"system": "HL-60(TB)", "assay": "Anticancer activity against human HL-60(TB) cells assessed as cell growth at 10^-5 M after 48 hrs by SRB assay", "assay_type": "functional", "details": "HL-60, 48 h, read-out: Activity", "in_short": "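NCI-60 single-dose screen. Cells in RPMI 1640 with 5% FBS and 2 mM L-glutamine were plated at 5000–40,000 cells/well and preincubated 24 h at 37 °C before one compound concentration. Time-zero plates were TCA-fixed at drug addition. For suspension cells, settled cells were fixed with cold TCA, then SRB-stained and read at 515 nm. Percent growth was calculated from time-zero, control and treated absorbances.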", "units": {"growth at 10 µM": "%"}}
{"smiles": "COc1cccc(-c2nc3sccn3c2-c2ccnc(NCCNC(=O)Nc3cccc(C(F)(F)F)c3)n2)c1", "growth at 10 µM": 62.8}
{"system": "K562", "assay": "Anticancer activity against human K562 cells assessed as cell growth at 10^-5 M after 48 hrs by SRB assay", "assay_type": "functional", "details": "K562, 48 h, read-out: Activity", "in_short": "(§1)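 NCI-60 single-dose screen at one concentration. Cells grown in RPMI 1640 with 5% FBS and 2 mM L-glutamine, plated at 5000–40,000 cells/well, and pre-incubated 24 h at 37 °C in 5% CO2 before DMSO-dissolved drug was added. Cells fixed with TCA, SRB-stained, absorbance read at 515 nm. Percent growth calculated against time-zero and untreated control plates.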", "units": {"growth at 10 µM": "%"}}
{"smiles": "COc1cccc(-c2nc3sccn3c2-c2ccnc(NCCNC(=O)Nc3cccc(C(F)(F)F)c3)n2)c1", "growth at 10 µM": 39.9}
{"system": "MOLT-4", "assay": "Anticancer activity against human MOLT4 cells assessed as cell growth at 10^-5 M after 48 hrs by SRB assay", "assay_type": "functional", "details": "MOLT-4, 48 h, read-out: Activity", "units": {"growth at 10 µM": "%"}}
{"smiles": "COc1cccc(-c2nc3sccn3c2-c2ccnc(NCCNC(=O)Nc3cccc(C(F)(F)F)c3)n2)c1", "growth at 10 µM": 36.7}
{"system": "SR", "assay": "Anticancer activity against human SR cells assessed as cell growth at 10^-5 M after 48 hrs by SRB assay", "assay_type": "functional", "details": "read-out: Activity", "in_short": "(§2)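 NCI-60 single-dose screen: cells in RPMI 1640 with 5% FBS and 2 mM L-glutamine, plated at 5000–40,000 cells/well by doubling time, and preincubated 24 h at 37 °C. Compound given at one concentration from DMSO stock. Cells TCA-fixed and SRB-stained, absorbance at 515 nm. Percent growth relative to time-zero and untreated controls; inhibition % = 100 − growth %.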", "units": {"growth at 10 µM": "%"}}
{"smiles": "COc1cccc(-c2nc3sccn3c2-c2ccnc(NCCNC(=O)Nc3cccc(C(F)(F)F)c3)n2)c1", "growth at 10 µM": 38.5}
{"system": "A549", "assay": "Anticancer activity against human A549 cells assessed as cell growth at 10^-5 M after 48 hrs by SRB assay", "assay_type": "functional", "details": "A549, 48 h, read-out: Activity", "in_short": "as §1", "units": {"growth at 10 µM": "%"}}
{"smiles": "COc1cccc(-c2nc3sccn3c2-c2ccnc(NCCNC(=O)Nc3cccc(C(F)(F)F)c3)n2)c1", "growth at 10 µM": 44.4}
{"system": "NCI-H460", "assay": "Anticancer activity against human NCI-H460 cells assessed as cell growth at 10^-5 M after 48 hrs by SRB assay", "assay_type": "functional", "details": "NCI-H460, 48 h, read-out: Activity", "units": {"growth at 10 µM": "%"}}
{"smiles": "COc1cccc(-c2nc3sccn3c2-c2ccnc(NCCNC(=O)Nc3cccc(C(F)(F)F)c3)n2)c1", "growth at 10 µM": 45.1}
{"system": "COLO 205", "assay": "Anticancer activity against human COLO205 cells assessed as cell growth at 10^-5 M after 48 hrs by SRB assay", "assay_type": "functional", "details": "COLO 205, 48 h, read-out: Activity", "in_short": "as §1", "units": {"growth at 10 µM": "%"}}
{"smiles": "COc1cccc(-c2nc3sccn3c2-c2ccnc(NCCNC(=O)Nc3cccc(C(F)(F)F)c3)n2)c1", "growth at 10 µM": 57.6}
{"system": "HCC 2998", "assay": "Anticancer activity against human HCC2998 cells assessed as cell growth at 10^-5 M after 48 hrs by SRB assay", "assay_type": "functional", "details": "HCC 2998, 48 h, read-out: Activity", "in_short": "as §1", "units": {"growth at 10 µM": "%"}}
{"smiles": "COc1cccc(-c2nc3sccn3c2-c2ccnc(NCCNC(=O)Nc3cccc(C(F)(F)F)c3)n2)c1", "growth at 10 µM": 40.8}
{"system": "SW-620", "assay": "Anticancer activity against human SW620 cells assessed as cell growth at 10^-5 M after 48 hrs by SRB assay", "assay_type": "functional", "details": "SW-620, 48 h, read-out: Activity", "in_short": "as §2", "units": {"growth at 10 µM": "%"}}
{"smiles": "COc1cccc(-c2nc3sccn3c2-c2ccnc(NCCNC(=O)Nc3cccc(C(F)(F)F)c3)n2)c1", "growth at 10 µM": 88.9}
{"system": "SF-295", "assay": "Anticancer activity against human SF295 cells assessed as cell growth at 10^-5 M after 48 hrs by SRB assay", "assay_type": "functional", "details": "SF-295, 48 h, read-out: Activity", "units": {"growth at 10 µM": "%"}}
{"smiles": "COc1cccc(-c2nc3sccn3c2-c2ccnc(NCCNC(=O)Nc3cccc(C(F)(F)F)c3)n2)c1", "growth at 10 µM": 37.7}
{"system": "SNB-19", "assay": "Anticancer activity against human SNB19 cells assessed as cell growth at 10^-5 M after 48 hrs by SRB assay", "assay_type": "functional", "details": "SNB-19, 48 h, read-out: Activity", "units": {"growth at 10 µM": "%"}}
{"smiles": "COc1cccc(-c2nc3sccn3c2-c2ccnc(NCCNC(=O)Nc3cccc(C(F)(F)F)c3)n2)c1", "growth at 10 µM": 74.8}
{"system": "M14", "assay": "Anticancer activity against human M14 cells assessed as cell growth at 10^-5 M after 48 hrs by SRB assay", "assay_type": "functional", "details": "M14, 48 h, read-out: Activity", "in_short": "as §1", "units": {"growth at 10 µM": "%"}}
{"smiles": "COc1cccc(-c2nc3sccn3c2-c2ccnc(NCCNC(=O)Nc3cccc(C(F)(F)F)c3)n2)c1", "growth at 10 µM": 39.2}
{"system": "MDA-MB-435", "assay": "Anticancer activity against human MDA-MB-435 cells assessed as cell growth at 10^-5 M after 48 hrs by SRB assay", "assay_type": "functional", "details": "MDA-MB-435, 48 h, read-out: Activity", "units": {"growth at 10 µM": "%"}}
{"smiles": "COc1cccc(-c2nc3sccn3c2-c2ccnc(NCCNC(=O)Nc3cccc(C(F)(F)F)c3)n2)c1", "growth at 10 µM": 21.5}
{"system": "SK-MEL-28", "assay": "Anticancer activity against human SK-MEL-28 cells assessed as cell growth at 10^-5 M after 48 hrs by SRB assay", "assay_type": "functional", "details": "SK-MEL-28, 48 h, read-out: Activity", "units": {"growth at 10 µM": "%"}}
{"smiles": "COc1cccc(-c2nc3sccn3c2-c2ccnc(NCCNC(=O)Nc3cccc(C(F)(F)F)c3)n2)c1", "growth at 10 µM": 78.4}
{"system": "SK-MEL-5", "assay": "Anticancer activity against human SK-MEL-5 cells assessed as cell growth at 10^-5 M after 48 hrs by SRB assay", "assay_type": "functional", "details": "SK-MEL-5, 48 h, read-out: Activity", "units": {"growth at 10 µM": "%"}}
{"smiles": "COc1cccc(-c2nc3sccn3c2-c2ccnc(NCCNC(=O)Nc3cccc(C(F)(F)F)c3)n2)c1", "growth at 10 µM": 51.5}
{"system": "UACC-257", "assay": "Anticancer activity against human UACC257 cells assessed as cell growth at 10^-5 M after 48 hrs by SRB assay", "assay_type": "functional", "details": "UACC-257, 48 h, read-out: Activity", "in_short": "as §2", "units": {"growth at 10 µM": "%"}}
{"smiles": "COc1cccc(-c2nc3sccn3c2-c2ccnc(NCCNC(=O)Nc3cccc(C(F)(F)F)c3)n2)c1", "growth at 10 µM": 69.5}
{"system": "UACC-62", "assay": "Anticancer activity against human UACC62 cells assessed as cell growth at 10^-5 M after 48 hrs by SRB assay", "assay_type": "functional", "details": "UACC-62, 48 h, read-out: Activity", "in_short": "as §2", "units": {"growth at 10 µM": "%"}}
{"smiles": "COc1cccc(-c2nc3sccn3c2-c2ccnc(NCCNC(=O)Nc3cccc(C(F)(F)F)c3)n2)c1", "growth at 10 µM": 50.5}
{"system": "IGROV-1", "assay": "Anticancer activity against human IGROV1 cells assessed as cell growth at 10^-5 M after 48 hrs by SRB assay", "assay_type": "functional", "details": "IGROV-1, 48 h, read-out: Activity", "in_short": "as §1", "units": {"growth at 10 µM": "%"}}
{"smiles": "COc1cccc(-c2nc3sccn3c2-c2ccnc(NCCNC(=O)Nc3cccc(C(F)(F)F)c3)n2)c1", "growth at 10 µM": 50.9}
{"system": "OVCAR-4", "assay": "Anticancer activity against human OVCAR4 cells assessed as cell growth at 10^-5 M after 48 hrs by SRB assay", "assay_type": "functional", "details": "OVCAR-4, 48 h, read-out: Activity", "units": {"growth at 10 µM": "%"}}
{"smiles": "COc1cccc(-c2nc3sccn3c2-c2ccnc(NCCNC(=O)Nc3cccc(C(F)(F)F)c3)n2)c1", "growth at 10 µM": 91.1}
{"system": "NCI/ADR-RES", "assay": "Anticancer activity against human NCI/ADR-RES cells assessed as cell growth at 10^-5 M after 48 hrs by SRB assay", "assay_type": "functional", "details": "read-out: Activity", "units": {"growth at 10 µM": "%"}}
{"smiles": "COc1cccc(-c2nc3sccn3c2-c2ccnc(NCCNC(=O)Nc3cccc(C(F)(F)F)c3)n2)c1", "growth at 10 µM": 27.2}
{"system": "CAKI-1", "assay": "Anticancer activity against human Caki1 cells assessed as cell growth at 10^-5 M after 48 hrs by SRB assay", "assay_type": "functional", "details": "CAKI-1, 48 h, read-out: Activity", "in_short": "as §1", "units": {"growth at 10 µM": "%"}}
{"smiles": "COc1cccc(-c2nc3sccn3c2-c2ccnc(NCCNC(=O)Nc3cccc(C(F)(F)F)c3)n2)c1", "growth at 10 µM": 40}
{"system": "RXF 393", "assay": "Anticancer activity against human RXF393 cells assessed as cell growth at 10^-5 M after 48 hrs by SRB assay", "assay_type": "functional", "details": "RXF 393, 48 h, read-out: Activity", "units": {"growth at 10 µM": "%"}}
{"smiles": "COc1cccc(-c2nc3sccn3c2-c2ccnc(NCCNC(=O)Nc3cccc(C(F)(F)F)c3)n2)c1", "growth at 10 µM": 6.3}
{"system": "SN12C", "assay": "Anticancer activity against human SN12C cells assessed as cell growth at 10^-5 M after 48 hrs by SRB assay", "assay_type": "functional", "details": "read-out: Activity", "units": {"growth at 10 µM": "%"}}
{"smiles": "COc1cccc(-c2nc3sccn3c2-c2ccnc(NCCNC(=O)Nc3cccc(C(F)(F)F)c3)n2)c1", "growth at 10 µM": 68.8}
{"system": "PC-3", "assay": "Anticancer activity against human PC3 cells assessed as cell growth at 10^-5 M after 48 hrs by SRB assay", "assay_type": "functional", "details": "PC-3, 48 h, read-out: Activity", "units": {"growth at 10 µM": "%"}}
{"smiles": "COc1cccc(-c2nc3sccn3c2-c2ccnc(NCCNC(=O)Nc3cccc(C(F)(F)F)c3)n2)c1", "growth at 10 µM": 32.9}
{"system": "MDA-MB-468", "assay": "Anticancer activity against human MDA-MB-468 cells assessed as cell growth at 10^-5 M after 48 hrs by SRB assay", "assay_type": "functional", "details": "MDA-MB-468, 48 h, read-out: Activity", "units": {"growth at 10 µM": "%"}}
{"smiles": "COc1cccc(-c2nc3sccn3c2-c2ccnc(NCCNC(=O)Nc3cccc(C(F)(F)F)c3)n2)c1", "growth at 10 µM": 39.6}
{"system": "RPMI-8226", "assay": "Anticancer activity against human RPMI8226 cells after 48 hrs by SRB assay", "assay_type": "functional", "details": "RPMI-8226, 48 h", "units": {"GI50": "µM", "LC50": "µM", "TGI": "µM"}}
{"smiles": "COc1cccc(-c2nc3sccn3c2-c2ccnc(NCCNC(=O)Nc3cccc(C(F)(F)F)c3)n2)c1", "GI50": 1.92, "LC50": "> 100", "TGI": 5.11}
